Consider one compound from ChEMBL document CHEMBL1250442, “Inhibiting gene expression at transcription start sites in chromosomal DNA with antigene RNAs” (Nat Chem Biol, 2005).

The source made the active and inactive calls. No cut-off for these calls is given here.

Assay [1] concerns T47D. The experiment in a line: Inhibition of PR-A gene expression in human T47D cells at 25 nM by syber green assay in presence of 10 nM estradiol. It is filed as functional, cell-based.
Assay [2] relates to T47D. The assay is described as follows: Inhibition of PR-B gene expression in human T47D cells at 25 nM by syber green assay in presence of 10 nM estradiol. It is filed as functional, cell-based.
In assay [3] the test system is T47D. The experiment in a line: Inhibition of PR-B mRNA gene expression in human T47D cells at 100 nM by syber green assay. The assay is classed as functional. Summed up:
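T47D cells in RPMI-1640 with 10% FBS, NEAA, insulin, 37 °C, 5% CO2. Plated two days before transfection without antibiotics. Oligofectamine-mediated duplex RNA transfection at 100 nM final, medium changed at 24 h, harvest five days post-transfection. Total RNA extracted with TRIzol. hPR mRNA quantified by SYBR Green qPCR: 50 °C 2 min, 95 °C 10 min, then 40 cycles of 95 °C 15 s / 60 °C 1 min.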

In assay [4] the test system is T47D. The assay is described as follows: Inhibition of major vault protein expression in human T47D cells at 100 nM by syber green assay. The assay is classed as functional, cell-based.
For assay [5], the system named is T47D. The assay is described as follows: Inhibition of PR-A mRNA gene expression in human T47D cells at 100 nM by syber green assay. It is filed as functional. Summed up:
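T47D cells plated at 80,000/well without antibiotics two days before Oligofectamine transfection with agRNA duplex (25 or 100 nM final); medium changed at 24 h, harvest day 5 unless stated otherwise. TRIzol total RNA; PR mRNA by real-time PCR with SYBR Green: 50 °C 2 min, 95 °C 10 min, 40 cycles 95 °C 15 s/60 °C 1 min.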

For the compound `Cc1cn(CC(=O)N(CCNC(=O)CN(CCNC(=O)CN(CCNC(=O)CN(CCNC(=O)CN(CCNC(=O)CN(CCNC(=O)CN(CCNC(=O)CN(CCNC(=O)CN(CCNC(=O)CN(CCNC(=O)CN(CCNC(=O)CN(CCNC(=O)CN(CCNC(=O)CN(CCNC(=O)CN(CCNC(=O)CN(CCNC(=O)CN(CCNC(=O)CN(CCNC(=O)CN(CCNC(=O)CN(CCNC(=O)CN)C(=O)Cn2cnc3c(=O)[nH]c(N)nc32)C(=O)Cn2cnc3c(=O)[nH]c(N)nc32)C(=O)Cn2cnc3c(=O)[nH]c(N)nc32)C(=O)Cn2ccc(=O)[nH]c2=O)C(=O)Cn2cnc3c(=O)[nH]c(N)nc32)C(=O)Cn2cnc3c(N)ncnc32)C(=O)Cn2cnc3c(=O)[nH]c(N)nc32)C(=O)Cn2cnc3c(N)ncnc32)C(=O)Cn2cnc3c(=O)[nH]c(N)nc32)C(=O)Cn2ccc(=O)[nH]c2=O)C(=O)Cn2ccc(=O)[nH]c2=O)C(=O)Cn2ccc(N)nc2=O)C(=O)Cn2ccc(N)nc2=O)C(=O)Cn2ccc(N)nc2=O)C(=O)Cn2ccc(N)nc2=O)C(=O)Cn2cnc3c(N)ncnc32)C(=O)Cn2ccc(=O)[nH]c2=O)C(=O)Cn2ccc(N)nc2=O)C(=O)Cn2ccc(=O)[nH]c2=O)CC(=O)NCCN(CC(=O)NCC(=O)O)C(=O)Cn2cc(C)c(=O)[nH]c2=O)c(=O)[nH]c1=O`, the inhibition result in the assay with T47D [1], in the assay with T47D [2] and in the assay on T47D [4] was “Active” each time. Besides, the inhibition at 0.1 µM in the assay on T47D [3] and with T47D [5] was 91% in each case.

As a reminder, the inhibition is the share of the control response that was lost under treatment.
